From ChEMBL document CHEMBL1125119, “Pyrroloisoquinoline antidepressants. 3. A focus on serotonin” (J Med Chem, 1990)

Columns and labels:
[1] = test system: Mus musculus; assay: In vivo effect on Tetrabenazine motor activity in mice following i.p. administration.; format: functional; conditions: ip
[2] = test system: Mus musculus; assay: Tested in vivo for head twitches antagonizing activity in mice; format: functional
[3] = test system: Rattus norvegicus; assay: Tested in vivo for serotonin syndrome antagonizing activity in rat at a dose of 4 mg/kg
[4] = test system: Mus musculus; assay: In vivo effect on Tetrabenazine ptosis activity in mice following i.p. administration.; format: functional; conditions: ip
[5] = test system: Rattus norvegicus; assay: Tested in vivo for serotonin syndrome antagonizing activity in rat at a dose of 5 mg/kg; format: functional
[6] = test system: Rattus norvegicus; assay: Tested in vivo for serotonin syndrome antagonizing activity in rat on oral administration; format: functional
[7] = target: dopamine transporter (Rattus norvegicus); assay: Tested in vitro for dopamine(DA) neuronal uptake inhibition
[8] = target: norepinephrine transporter (Rattus norvegicus); assay: Tested in vitro for norepinephrine (NE) neuronal uptake inhibition
[9] = test system: Rattus norvegicus; assay: Tested in vivo for serotonin syndrome antagonizing activity in rat; format: functional
[10] = test system: Rattus norvegicus; assay: Tested in vivo for serotonin syndrome antagonizing activity in rat at a dose of 40 mg/kg; format: functional; conditions: read-out: Inhibition
[11] = target: serotonin transporter (Rattus norvegicus); assay: Tested in vitro for serotonin(5-HT) neuronal uptake inhibition
[12] = test system: dopamine transporter (Rattus norvegicus); assay: Tested in vitro for dopamine(DA) neuronal uptake inhibition; remark: listed apart in the source
[13] = test system: serotonin transporter (Rattus norvegicus); assay: Tested in vitro for serotonin(5-HT) neuronal uptake inhibition; remark: listed apart in the source
[14] = test system: norepinephrine transporter (Rattus norvegicus); assay: Tested in vitro for norepinephrine (NE) neuronal uptake inhibition; remark: listed apart in the source
[15] = test system: Mus musculus; assay: Tested in vivo for head twitches antagonizing activity in mice at a dose of 5 mg/kg; format: functional
Method in brief: (§1)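 Male Swiss CD-1 mice (19–24 g), 10 per dose, received test compound s.c. 30 min later they got a subthreshold dose of L-5-hydroxytryptophan (50 mg/kg i.p.). After 15 min acclimation, presence or absence of head twitches was scored over 2 min. Results were expressed as percent responding or as ED50 by probit analysis, using at least three doses.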

[16] = test system: Rattus norvegicus; assay: Tested in vivo for serotonin syndrome antagonizing activity in rat at a dose of 4 mg/kg on oral administration; format: functional
[17] = test system: Rattus norvegicus; assay: Tested in vivo for serotonin syndrome antagonizing activity in rat at a dose of 4 mg/kg; format: functional
[18] = test system: Mus musculus; assay: Tested in vivo for head twitches antagonizing activity in mice at a dose of 2 mg/kg; format: functional; method in brief: as §1

`CSc1ccc([C@@H]2CN3CCC[C@H]3c3ccccc32)cc1` was tested, and the ED50 [1] was > 30 mg/kg, the ED50 ([2]; Mus musculus, read-out: ED50) was ~10 mg/kg and the inhibition in vivo at 4 mg/kg [3] was 4.5%.
Molecule `Clc1ccc([C@@H]2CN3CCC[C@@H]3c3ccccc32)cc1` has an ED50 [1] of 0.39 mg/kg, an ED50 [4] of 0.14 mg/kg and an ED50 ([2]; Mus musculus, read-out: ED50) of 0.76 mg/kg. For the same molecule, the inhibition in vivo at 5 mg/kg [5] was 52%.
In the case of `NC(=O)c1ccc(C2CN3CCCC3c3ccccc32)cc1` (stereo unspecified), the ED50 ([2]; Mus musculus, read-out: ED50) is reported as ~5 mg/kg, the ED50 [6] is reported as 4.5 mg/kg and the Ki [7] is reported as 84.5 nM. For the same molecule, the Ki [8] was 90.2 nM.
In the case of `N#Cc1ccc(C2CN3CCCC3c3ccccc32)cc1` (stereo unspecified), the ED50 ([2]; Mus musculus, read-out: ED50) is reported as ~3 mg/kg and the ED50 [9] is reported as 15 mg/kg.
`C#Cc1ccc(C2CN3CCCC3c3ccccc32)cc1` (stereo unspecified) showed an ED50 ([2]; Mus musculus, read-out: ED50) of ~1 mg/kg.
`c1ccc([C@@H]2CN3CCC[C@@H]3c3ccccc32)cc1` was tested, and the ED50 [1] was 0.34 mg/kg, the ED50 [4] was 0.07 mg/kg and the ED50 ([2]; Mus musculus, read-out: ED50) was > 25 mg/kg.
In the case of `Br.CCSc1ccc(C2CN3CCCC3c3ccccc32)cc1` (stereo unspecified), the ED50 [1] is reported as > 10 mg/kg, the ED50 [4] is reported as ~3 mg/kg and the ED50 ([2]; Mus musculus, read-out: ED50) is reported as 0.54 mg/kg. For the same molecule, the inhibition in vivo at 40 mg/kg [10] was 36%.
In the case of `CSc1ccc(C2CN3CCCC3c3c(Br)cccc32)cc1.Cl` (stereo unspecified), the ED50 ([2]; Mus musculus, read-out: ED50) is reported as > 5 mg/kg.
With `CSc1ccc(C2CN3CCCC3c3c(C#N)cccc32)cc1.Cl` (stereo unspecified) the ED50 ([2]; Mus musculus, read-out: ED50) was > 5 mg/kg, the Ki [7] was 2800 nM and the Ki [11] was 14.7 nM. The Ki [8] was 390 nM.
Work on `CSc1ccc(C2CN3CCC[C@@H]3c3c(Cl)cccc32)cc1.Cl` (stereo partly specified) yielded an ED50 [1] of 3 mg/kg, an ED50 [4] of 3 mg/kg and an ED50 ([2]; Mus musculus, read-out: ED50) of 1.04 mg/kg. It also gave a Ki [7] of 290 nM, a Ki [11] of 3 nM and a Ki [8] of 23.1 nM.
Molecule `COc1cc(OC)c2c(c1)C1CCCN1CC2c1ccc(SC)cc1.Cl` (stereo unspecified) has an ED50 ([2]; Mus musculus, read-out: ED50) of ~5 mg/kg, an Inhibition [12] of 67% and an Inhibition [13] of 68%. It also gave an Inhibition [14] of 55%.
Molecule `CSc1ccc(C2CN3CCC[C@H]3c3c(Cl)cccc32)cc1.Cl` (stereo partly specified) has an inhibition in vivo at 5 mg/kg [15] of 30%, an ED50 [1] of ~1 mg/kg and an ED50 [4] of 3 mg/kg. The Inhibition [12] was 10%, the Ki [11] was ~100 nM and the Inhibition [14] was 10%.
With `Br.CSc1ccc(C2CN3CCCC3c3c(C)cccc32)cc1` (stereo unspecified) the ED50 [1] was > 3 mg/kg, the ED50 [4] was ~1 mg/kg and the ED50 ([2]; Mus musculus, read-out: ED50) was 0.16 mg/kg. For the same molecule, the Ki [7] was 57.7 nM, the Ki [11] was 2.4 nM and the Ki [8] was 11.5 nM.
With `CSc1ccc(C2CN3CCCC3c3ccc(Cl)cc32)cc1.Cl` (stereo unspecified) the inhibition in vivo at 5 mg/kg [15] was 30%, the ED50 [1] was > 3 mg/kg and the ED50 [4] was > 3 mg/kg. The Ki [7] was 103 nM, the Ki [11] was 8.6 nM and the Ki [8] was 16.2 nM.
With `CS(=O)(=O)c1ccc(C2CN3CCCC3c3ccccc32)cc1` (stereo unspecified) the ED50 [4] was 30 mg/kg, the ED50 ([2]; Mus musculus, read-out: ED50) was ~5 mg/kg and the inhibition in vivo at 4 mg/kg ([16]; read-out: Inhibition) was 1.5%.
Molecule `Clc1ccc(C2CN3CCCC3c3ccccc32)c(Cl)c1` (stereo unspecified) has an ED50 ([2]; Mus musculus, read-out: ED50) of ~5 mg/kg.
With `Clc1ccccc1C1CN2CCC[C@@H]2c2ccccc21` (stereo partly specified) the ED50 [1] was > 60 mg/kg, the ED50 [4] was 0.17 mg/kg and the ED50 ([2]; Mus musculus, read-out: ED50) was > 25 mg/kg. The ED50 [9] was > 25 mg/kg.
`CSc1ccccc1C1CN2CCCC2c2ccccc21` (stereo unspecified) gave an inhibition in vivo at 5 mg/kg [15] of 30%.
For `COc1ccccc1C1CN2CCCC2c2ccccc21` (stereo unspecified), the ED50 [1] was ~0.6 mg/kg, the ED50 [4] was ~0.3 mg/kg and the ED50 ([2]; Mus musculus, read-out: ED50) was 0.81 mg/kg. The inhibition in vivo at 4 mg/kg [16] was 5.2%.
In the case of `FC(F)(F)c1ccc(C2CN3CCCC3c3ccccc32)cc1` (stereo unspecified), the ED50 [1] is reported as > 3 mg/kg, the ED50 [4] is reported as ~2 mg/kg and the ED50 ([2]; Mus musculus, read-out: ED50) is reported as 0.55 mg/kg. It also gave an inhibition in vivo at 4 mg/kg [17] of 5.8%, a Ki [7] of 128 nM and a Ki [8] of 10.6 nM.
In the case of `CC(=O)Nc1ccc(C2CN3CCCC3c3ccccc32)cc1` (stereo unspecified), the ED50 [1] is reported as 0.04 mg/kg, the ED50 [4] is reported as 0.04 mg/kg and the ED50 ([2]; Mus musculus, read-out: ED50) is reported as 0.31 mg/kg. It also gave an ED50 [9] of 1.37 mg/kg.
With `Clc1ccc(C2CN3CCCC3c3cc(Cl)ccc32)cc1` (stereo unspecified) the inhibition in vivo at 2 mg/kg [18] was 30%, the ED50 [4] was 4 mg/kg and the inhibition in vivo at 5 mg/kg [5] was 22%. The Ki [7] was 3.2 nM and the Ki [8] was 3.2 nM.
`CSc1ccc(C2CN3CCC[C@@H]3c3ccccc32)cc1` (single isomer, unassigned; (+)) was tested, and the ED50 [2] was 0.043 mg/kg.
For `CSc1ccc(C2CN3CCC[C@@H]3c3ccccc32)cc1` (single isomer, unassigned; (-)), the ED50 [2] was ~5 mg/kg.
`CSc1ccc(C2CN3CCC[C@@H]3c3ccccc32)cc1` (stereo in doubt; 3b) was tested, and the ED50 [1] was > 30 mg/kg, the ED50 [4] was 0.4 mg/kg and the ED50 [2] was 0.081 mg/kg. It also gave an ED50 [9] of 0.2 mg/kg.
`C[S+]([O-])c1ccc(C2CN3CCCC3c3ccccc32)cc1` (stereo in doubt; 11a) was tested, and the ED50 [2] was >5 mg/kg, the Inhibition [12] was 2% and the Inhibition [13] was 12%. It also gave an Inhibition [14] of 4%.
`C[S+]([O-])c1ccc(C2CN3CCCC3c3ccccc32)cc1` (stereo in doubt; 11b) was tested, and the ED50 [1] was > 3 mg/kg, the ED50 [2] was 0.55 mg/kg and the Ki [7] was 6180 nM. The Ki [11] was 597 nM and the Ki [8] was 723 nM.
Work on `CN(C)CCCC1(c2ccc(F)cc2)OCc2cc(C#N)ccc21` (stereo unspecified) [CITALOPRAM] yielded an ED50 ([2]; Mus musculus, read-out: ED50) of 0.29 mg/kg and an ED50 [9] of 0.78 mg/kg.
`COc1ccc(OC[C@H]2CN(C)CC[C@@H]2c2ccccc2)cc1` [FEMOXETINE] gave an ED50 [1] of 3.5 mg/kg, an ED50 [4] of 2.1 mg/kg and an ED50 ([2]; Mus musculus, read-out: ED50) of 3.3 mg/kg. The ED50 [9] was 11.4 mg/kg.
`CNCCC(Oc1ccc(C(F)(F)F)cc1)c1ccccc1` (stereo unspecified) [FLUOXETINE] gave an ED50 ([2]; Mus musculus, read-out: ED50) of 0.43 mg/kg and an ED50 [9] of 12.7 mg/kg.
In the case of `CN(C)CCCN1c2ccccc2CCc2ccccc21` [IMIPRAMINE], the ED50 [1] is reported as 0.58 mg/kg, the ED50 [4] is reported as 0.98 mg/kg and the ED50 ([2]; Mus musculus, read-out: ED50) is reported as > 50 mg/kg. The ED50 [9] was > 25 mg/kg.
In the case of `Fc1ccc([C@@H]2CCNC[C@H]2COc2ccc3c(c2)OCO3)cc1` [PAROXETINE], the ED50 ([2]; Mus musculus, read-out: ED50) is reported as 0.062 mg/kg and the ED50 [9] is reported as 0.49 mg/kg.
